Legend:
[1] = system: human lung fibroblast cell line WI-26-VA4; assay: In vitro cytotoxicity test, MTT colorimetric assay; type: cell-based; conditions: WI26VA4, 48 h, read-out: IC50 (μM) ± SD Wi-26VA4
[2] = system: P. falciparum chloroquine-resistant (W2) strain; assay: In vitro schizonticidal activity, ELISA antiHRPII assay; type: cell-based, Plasmodium falciparum; conditions: for SI (selectivity index) P.f. W2: SI = IC50 WI-26-VA4/IC50 P. falciparum strain W2
Outline: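 W2 parasites grown in human erythrocytes in RPMI 1640 with human plasma, sorbitol-synchronized, plated at 0.05% parasitemia and 1.5% hematocrit. Triplicate drug dilutions for 72 h, freeze-thaw, anti-HRPII ELISA; IC50 is the mean of three assays. WI-26-VA4 fibroblasts: 1:10 serial dilutions (0.1% DMSO), 48 h, MTT read at 550 nm, triplicate. SI = fibroblast IC50 / W2 IC50.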

[3] = system: P. falciparum chloroquine-sensitive (3D7) strain; assay: In vitro schizonticidal activity, ELISA antiHRPII assay; type: cell-based, Plasmodium falciparum; conditions: for IC50: Plasmodium falciparum, 3D7, 72 h, read-out: IC50 (μM) ± SD P.f. 3D7
[4] = system: S. typhimurium strain TA100; assay: Ames/Salmonella mutagenicity assay; type: cell-based, Salmonella typhimurium; conditions: with and without metabolic activation (S9), 6.7 to 30.9 μM
Outline: (§1)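 Microsuspension protocol: overnight cultures (1 × 10^9 cells/mL) concentrated 10× by centrifugation, then exposed to five concentrations (TA100 6.7–30.9 μM; TA98 16.7–77.5 μM), with or without S9, 90 min at 37 °C. Plated in histidine/biotin top agar on minimal glucose agar; his+ revertants counted after 48 h at 37 °C. DMSO negative control; MI = treated/control revertants, MI ≥ 2 mutagenic.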

[5] = system: S. typhimurium strain TA98; assay: Ames/Salmonella mutagenicity assay; type: cell-based, Salmonella typhimurium; conditions: with and without metabolic activation (S9), 16.7 to 77.5 μM
Outline: as §1

[6] = system: RKO-AS45-1 human cell line; assay: Alkaline comet assay; type: cell-based; conditions: 17.7 μM vs 2.5 μM
[7] = system: RKO-AS45-1 human cell line; assay: CBMN; type: cell-based; conditions: 2.5 to 17.7 μM

Structure (SMILES)	IC50 [1] [µM]	SI (selectivity index) P.f. W2 [2]	IC50 [3] [µM]	induction of gene mutations (Ames) [4]	increase of in vitro antimalarial activity compared to compound 5c ([2]; P. falciparum W2) [fold]	induction of gene mutations (Ames) [5]	genotoxic concentration relative to IC50 against P. falciparum [6]	nuclear division index (NDI) [7]	frequency of micronuclei ([7]; 3 h exposure)	SI (selectivity index) P.f. 3D7 ([3]; SI = IC50 WI-26-VA4/IC50 P. falciparum strain 3D7)
CCN(CC)CCCC(C)Nc1ccnc2cc(Cl)ccc12 (stereo not shown) [CQ, chloroquine, reference compound]	> 100	>250	0.18 ± 0.05	–	–	–	–	–	–	–
FCCCCCCCCCCOCCCc1cccnc1 [Compound 7, 3-(3-((10-Fluorodecyl)oxy)propyl)pyridine]	28.2 ± 3.7	11.2	2.3 ± 0.15	not able to induce gene mutations	5.8	not able to induce gene mutations	about seven times higher	None of the concentrations assessed affected the nuclear division index (NDI) values	altered only at concentrations higher than the IC50	12.2

Reference: article PMC6045394 (ACS Omega, 2017)
